Assay outcomes deposited in PubChem by several laboratories.
HNF4A DNA FP: change in binding of human HNF4 alpha to DNA; P41235; HNF4a-FITC DNA binding, fluorescence polarization, 1 h; activity change, % at 10 µM; actives 0.3% (n = 360,000); in the data active = activity change above about 30%, passing the limit was not always enough
Target sequence (P41235 whole entry, looked up): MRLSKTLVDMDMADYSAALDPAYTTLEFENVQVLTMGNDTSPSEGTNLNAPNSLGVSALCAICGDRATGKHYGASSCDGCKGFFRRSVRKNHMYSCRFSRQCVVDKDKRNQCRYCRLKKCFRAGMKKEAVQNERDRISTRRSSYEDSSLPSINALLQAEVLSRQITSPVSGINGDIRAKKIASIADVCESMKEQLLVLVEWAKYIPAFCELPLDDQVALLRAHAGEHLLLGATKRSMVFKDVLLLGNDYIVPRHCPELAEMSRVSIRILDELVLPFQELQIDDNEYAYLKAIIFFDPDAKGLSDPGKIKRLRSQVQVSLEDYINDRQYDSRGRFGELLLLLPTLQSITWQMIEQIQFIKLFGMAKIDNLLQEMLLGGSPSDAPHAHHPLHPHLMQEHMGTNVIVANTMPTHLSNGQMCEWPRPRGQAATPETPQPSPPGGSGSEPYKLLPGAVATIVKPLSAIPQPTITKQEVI
CSN inh: inhibitors of human CSN-mediated cullin deneddylation; Q92905; Purified CSN, SCF-Nedd8-OG deneddylation, fluorescence polarization; inhibition, % at 12.5 µM; actives 0.38% (n = 360,000);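 active = pattern-corrected inhibition above about 35%, with an unprinted fluorescence ratio check between 0.5 and 1.5, limit read from the data, passing the limit was not always enough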
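Material: purified human Csn5 enzyme expressed in HEK293T cells / Medium: Tris buffer pH 7.5, NaCl, DTT, Tween-20, trehalose, ovalbumin / Compound dosing: 12.5 µM single point / Schedule: 90 min incubation of compound, enzyme and substrate at room temperature / Signal: fluorescence polarization of the substrate / Control set: no-enzyme wells high, enzyme-with-substrate wells low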
Rpn11 block: blocks the human proteasome subunit Rpn11. actives 0.59% (n = 360,000). human 26S proteasome, Ub4-pepOG fluorescence polarization; 20S core pre-blocked with epoxomicin. calls only at 20 µM. O00487;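 active = inhibition at 20 µM, scaled to each plate's controls, above about 33%, limit read from the data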
TPT1 inhibitor: inhibitors of Candida albicans tRNA 2'-phosphotransferase TPT1 | inhibition, % at 5 µM | actives 0.81% (n = 300,000) | AID 1962 | recombinant caTPT1, FP RNA substrate dephosphorylation;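 active = inhibition above the mean of all tested compounds plus 3 SD, set per screening campaign, cut at about 24% in these data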
CRFBP-R2 block: blocks CRF-induced signaling of the CRF-BP/CRF-R2 complex | HEK293 CRF-R2/CRF-BP, CRF-induced calcium fluorescence | inhibition, % at 11.8 µM | actives 0.59% (n = 350,000) | AID 588475;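 active = inhibition of the ligand-induced calcium signal above about 50% at the single tested concentration, limit read from the data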
CRFBP-R2 agonist: agonists of human CRF-binding protein/CRF-R2 receptor complex | actives 0.46% (n = 350,000) | activation, % at 13.2 µM | HEK293 CRF-R2/CRF-BP, calcium dye fluorescence (FLIPR); percent of saturating CRF peptide response | AID 588473;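 active = activation of at least 50%, plus an integration ratio under a set limit after plate pattern correction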
TPT1 inh confirm: confirmation of Candida albicans TPT1 inhibitors | actives 74% (n = 2,400) | recombinant caTPT1, fluorescence polarization, RNase T1 coupled | shares compounds with TPT1 inhibitor | inhibition, % at 5 µM;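 active = inhibition above the primary screen limit, the mean inhibition of all tested compounds plus 3 SD, cut at about 25% in these data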
RNase T1 counter: blocks Aspergillus oryzae RNase T1, a TPT1 counter-screen; shares compounds with TPT1 inhibitor; RNase T1 cleavage, fluorescence polarization, 1536-well; inhibition, % at 5 µM; actives 83% (n = 2,400); AID 2153;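 active = inhibition above the solvent-only control well mean plus 3 SD, limit set per screening run, cut at about 23% in these data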;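 note: inhibitors block cleavage so intact labeled substrate keeps polarization high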
Target sequence (P00651 whole entry, looked up): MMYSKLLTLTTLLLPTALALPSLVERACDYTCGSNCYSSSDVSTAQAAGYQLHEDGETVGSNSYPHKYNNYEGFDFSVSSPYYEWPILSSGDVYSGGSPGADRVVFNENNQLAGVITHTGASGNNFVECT
Rpn11 inh conf: Rpn11 inhibition confirmation, single concentration. shares compounds with Rpn11 block. purified human 26S proteasome, Ub4-pepOG fluorescence polarization; proteasome pretreated with epoxomicin. inhibition, % at 20 µM. actives 29% (n = 1,900)
MMP-2 counter-1: blocks human MMP-2, flagging nonselective RPN11 hits; shares compounds with Rpn11 block; recombinant MMP-2, FRET peptide cleavage fluorescence; inhibition, % at 20 µM; actives 4% (n = 1,900);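 note: human MMP-2 activated beforehand with APMA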
Thrombin FP: thrombin (bovine) inhibition counter-screen; shares compounds with Rpn11 block; bovine thrombin cleavage of Ub4-pepOG, fluorescence polarization; inhibition, % at 20 µM; actives 13% (n = 1,900); AID 602333;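 active = mean inhibition at least 40% at 20 µM, or signal 3 deviations below plate average, so some actives read negative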
CSN5 deneddyl: validation of inhibitors of human CSN-mediated cullin deneddylation. shares compounds with CSN inh. Csn5 deneddylation of SCF-Nedd8OG, fluorescence polarization, 90 min. inhibition, % at 16.6 µM. actives 62% (n = 540). AID 720654; in the data active = inhibition above about 50%
MMP-2 counter-2: MMP-2 (human) inhibition, counter-screen for CSN hits | shares compounds with CSN inh | inhibition, % at 16.6 µM | recombinant MMP-2, FRET substrate fluorescence, 60 min | AID 720655 | actives 33% (n = 540);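 active = corrected plate-normalized z-score of 5 or more, or -5 or less, or inhibition of 15% or more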
Thrombin counter: blocks bovine thrombin in a CSN deneddylation counter-screen; shares compounds with CSN inh; bovine thrombin cleavage of Ub4-pepOG, fluorescence polarization; inhibition, % at 16.6 µM; actives 49% (n = 540);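 active = inhibition at or above a set limit, with a fluorescence interference ratio between 0.5 and a set maximum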
A number is an active result; . = inactive; / = no result given; + = active, no number. The list is not random: actives were taken first. Their share in the collection is about 2.3%. Cut-off read from the data, not from the text of the source, unless noted: active = inhibition above about 40%; inactive = the rest.

SMILES	HNF4A DNA FP	CSN inh	Rpn11 block	TPT1 inhibitor	CRFBP-R2 block	CRFBP-R2 agonist	TPT1 inh confirm	RNase T1 counter	Rpn11 inh conf	MMP-2 counter-1	Thrombin FP	CSN5 deneddyl	MMP-2 counter-2	Thrombin counter
CCc1ccc(/C=C/c2c[nH]c3ccccc23)[n+](CC)c1	.	.	+	31	.	.	29	38	.	.	43	/	/	/
O=C(O)CC(C(=O)O)N1C(=O)/C(=C/c2ccc(-c3nc4ccccc4s3)o2)SC1=S (stereo unspecified)	.	47	+	91	53	.	109	114	/	/	/	82	.	83
CN1CCN(S(=O)(=O)c2ccc([N+](=O)[O-])cc2)CC1	.	.	.	.	.	.	/	/	/	/	/	/	/	/
COC1=C/C(=C/c2c(N)n3cc(C)sc3nc2=O)C=CC1=O	66	78	/	81	.	61	127	128	/	/	/	66	.	62
N#C/C(=C\c1ccc(O)cc1)c1nc2ccccc2o1	57	48	/	102	.	.	114	116	/	/	/	114	.	39
O=[N+]([O-])c1ccc(O)c(N=Cc2sc3ccccc3c2O)c1	.	44	+	42	.	.	38	53	42	.	.	102	.	51
O=C(Nc1ccccc1C(=O)O)c1cc(S(=O)(=O)N2CCOCC2)cs1	.	.	.	.	.	.	/	/	/	/	/	/	/	/
COc1cc2cc3c(N)c(C(=O)Nc4sc(C)c(C)c4C#N)sc3nc2cc1OC	.	74	+	36	.	.	39	49	48	.	.	82	.	.
O=C(O)CCCN1C(=O)/C(=C/C=C/c2ccco2)SC1=S	.	40	/	84	.	.	37	38	/	/	/	.	44	22
COc1ccc(C2CC(c3cccs3)=NN2S(=O)(=O)c2ccc(C)cc2)cc1 (stereo unspecified)	.	.	.	.	.	.	/	/	/	/	/	/	/	/
O=C(Nc1ccccc1)N(Cc1ccc2c(c1)OCO2)Cc1nc2ccccc2c(=O)[nH]1	.	.	.	.	.	.	/	/	/	/	/	/	/	/
O=C(Nc1ccc(-c2nc3ccccc3[nH]2)cc1)c1ccco1	.	.	.	.	.	.	/	/	/	/	/	/	/	/
O=C1Nc2cc(Br)ccc2C1(O)c1ccccc1O (stereo unspecified)	.	.	.	.	.	.	/	/	/	/	/	/	/	/
O=C(O)CC(C(=O)O)N1C(=O)/C(=C/C=C/c2ccco2)SC1=S (stereo unspecified)	.	48	+	67	.	.	29	36	97	59	.	.	34	49
Cn1c(=O)oc2cc(S(=O)(=O)N3CCCCC3)ccc21	.	.	.	.	.	.	/	/	/	/	/	/	/	/
COc1ccccc1C(=O)NCC(=O)N1CCN(S(=O)(=O)c2ccccc2C(F)(F)F)CC1	.	.	.	/	.	.	/	/	/	/	/	/	/	/
O=C(Nc1nc(OCC(F)(F)F)cnc1/C=C\c1ccccc1)c1ccccc1	.	.	.	/	/	/	/	/	/	/	/	/	/	/
O=C(COC(=O)c1cc(=O)[nH]c2ccccc12)Nc1ccc(F)cc1F	.	.	.	/	.	.	/	/	/	/	/	/	/	/
C#CCOCCOCCOCCNc1nc(N2CCN(C(=O)C([C@@H](C)CC)n3cc(C(N)CC(C)C)nn3)CC2)nc(N2CCN(C(=O)[C@H](CCC(=O)O)n3cc(C(N)[C@H](C)CC)nn3)CC2)n1 (stereo partly specified)	.	.	.	.	.	.	/	/	/	/	/	/	/	/
CN(C)c1ccc(/C=C/C(=O)c2cccnc2)cc1	.	49	/	93	.	120	100	100	/	/	/	52	-43	45
Cn1cccc1/C=C1\SC(=S)N(NC(=O)c2ccccc2O)C1=O	101	55	/	79	.	.	87	101	/	/	/	95	.	48
CCOC(=O)C1=C(C)N=c2s/c(=C/c3ccc(OCC(=O)O)c(OC)c3)c(=O)n2C1c1ccc(Cl)cc1 (stereo unspecified)	.	40	+	42	.	.	60	72	93	.	.	85	.	.
Cc1ccc(S(=O)(=O)NN2C(=O)/C(=C/c3cccc(F)c3)SC2=S)cc1	.	.	.	.	.	.	/	/	/	/	/	/	/	/
CCCOc1cccc(C2C(C(=O)c3cc4ccccc4o3)=C(O)C(=O)N2c2cc(C)on2)c1 (stereo unspecified)	.	.	.	.	.	.	/	/	/	/	/	/	/	/
CCOc1cc(/C=C2\SC(=S)N(NC(=O)c3cccnc3)C2=O)ccc1O	49	36	+	50	.	.	39	54	83	.	62	58	.	36
SMILES	HNF4A DNA FP	CSN inh	Rpn11 block	TPT1 inhibitor	CRFBP-R2 block	CRFBP-R2 agonist	TPT1 inh confirm	RNase T1 counter	Rpn11 inh conf	MMP-2 counter-1	Thrombin FP	CSN5 deneddyl	MMP-2 counter-2	Thrombin counter
N=C1/C(=C\c2ccc(-c3cccc(C(=O)O)c3)o2)C(=O)N=C2SC=C(c3ccccc3)N12	.	64	+	66	.	.	82	92	149	.	51	/	16	29
COc1cc(/C=C2\SC(=S)N(NS(=O)(=O)c3ccc(C)cc3)C2=O)ccc1O	.	41	+	30	.	59	36	48	83	.	90	63	15	68
OC(CN1C2=NCCCN2c2ccccc21)c1ccc2c(c1)OCO2 (stereo unspecified)	.	.	.	.	.	.	/	/	/	/	/	/	/	/
COc1cc(C#Cc2ccc3cc(CCO)oc(=O)c3c2)cc(OC)c1	.	.	.	/	.	.	/	/	/	/	/	/	/	/
Cc1cc(/C=C2\SC(=S)N(C)C2=O)c(C)n1-c1ccccc1O	.	39	/	147	.	.	147	142	/	/	/	63	.	37
C[C@@H]1CN([C@H](C)CO)C(=O)CCCn2cc(nn2)CO[C@H]1CN(C)S(=O)(=O)c1ccc(-n2cccn2)cc1	.	.	.	/	.	.	/	/	/	/	/	/	/	/
COc1cc(/C=C2\SC(=S)N(NC(=O)c3ccc(O)c(OC)c3)C2=O)ccc1O	59	64	/	35	.	.	44	58	/	/	/	90	.	80
